Data on 35 compounds can be found in ChEMBL document CHEMBL4020726, “Discovery of 2-((4,6-dimethylpyrimidin-2-yl)thio)-N-phenylacetamide derivatives as new potent and selective human sirtuin 2 inhibitors” (Eur J Med Chem, 2017).

Calls of active or inactive are those of the source. No cut-off for these calls is given here.

Data set [1] deals with T1, NAD-dependent protein deacetylase sirtuin-2 (Homo sapiens) (UniProt Q8IXJ6).
T1 sequence (whole entry): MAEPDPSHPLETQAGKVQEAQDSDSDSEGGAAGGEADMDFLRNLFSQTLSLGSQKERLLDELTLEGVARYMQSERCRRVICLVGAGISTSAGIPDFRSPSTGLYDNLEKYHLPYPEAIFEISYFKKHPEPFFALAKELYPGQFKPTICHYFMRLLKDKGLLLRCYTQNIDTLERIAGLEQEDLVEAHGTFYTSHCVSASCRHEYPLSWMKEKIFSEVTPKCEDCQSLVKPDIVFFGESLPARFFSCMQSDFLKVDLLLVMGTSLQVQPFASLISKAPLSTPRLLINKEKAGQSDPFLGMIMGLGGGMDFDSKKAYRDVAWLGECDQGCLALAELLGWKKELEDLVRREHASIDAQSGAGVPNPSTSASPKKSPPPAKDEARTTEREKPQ
The experiment in a line: Inhibition of human SIRT2 at 5 uM.

Data set [2] addresses T1, NAD-dependent protein deacetylase sirtuin-2 (Homo sapiens). The experiment in a line: Inhibition of human SIRT2 at 50 uM.
Data set [3] concerns the target T2, NAD-dependent protein deacetylase sirtuin-3, mitochondrial (Homo sapiens, UniProt Q9NTG7).
T2 sequence (Q9NTG7 whole entry): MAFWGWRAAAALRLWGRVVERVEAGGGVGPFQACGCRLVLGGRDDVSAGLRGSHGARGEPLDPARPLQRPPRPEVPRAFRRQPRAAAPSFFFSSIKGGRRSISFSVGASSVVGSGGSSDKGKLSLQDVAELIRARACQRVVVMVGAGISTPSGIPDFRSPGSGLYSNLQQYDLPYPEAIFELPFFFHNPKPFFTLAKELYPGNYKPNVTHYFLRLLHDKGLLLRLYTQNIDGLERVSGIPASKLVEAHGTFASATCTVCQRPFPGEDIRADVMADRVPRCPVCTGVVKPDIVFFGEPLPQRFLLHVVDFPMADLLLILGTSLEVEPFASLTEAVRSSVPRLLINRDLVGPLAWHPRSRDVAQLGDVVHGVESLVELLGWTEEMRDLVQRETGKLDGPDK
The experiment in a line: Inhibition of SIRT3 (unknown origin).

Data set [4] can be described thus: Growth inhibition of human HL7702 cells at 100 uM after 120 hrs by MTT assay. The format is cell-based. To be noted: HL7702 (L02) cells, read-out: GI.
Data set [5] has as its target T3, NAD-dependent protein deacetylase sirtuin-1 (Homo sapiens, UniProt Q96EB6).
T3 sequence (Q96EB6 whole entry): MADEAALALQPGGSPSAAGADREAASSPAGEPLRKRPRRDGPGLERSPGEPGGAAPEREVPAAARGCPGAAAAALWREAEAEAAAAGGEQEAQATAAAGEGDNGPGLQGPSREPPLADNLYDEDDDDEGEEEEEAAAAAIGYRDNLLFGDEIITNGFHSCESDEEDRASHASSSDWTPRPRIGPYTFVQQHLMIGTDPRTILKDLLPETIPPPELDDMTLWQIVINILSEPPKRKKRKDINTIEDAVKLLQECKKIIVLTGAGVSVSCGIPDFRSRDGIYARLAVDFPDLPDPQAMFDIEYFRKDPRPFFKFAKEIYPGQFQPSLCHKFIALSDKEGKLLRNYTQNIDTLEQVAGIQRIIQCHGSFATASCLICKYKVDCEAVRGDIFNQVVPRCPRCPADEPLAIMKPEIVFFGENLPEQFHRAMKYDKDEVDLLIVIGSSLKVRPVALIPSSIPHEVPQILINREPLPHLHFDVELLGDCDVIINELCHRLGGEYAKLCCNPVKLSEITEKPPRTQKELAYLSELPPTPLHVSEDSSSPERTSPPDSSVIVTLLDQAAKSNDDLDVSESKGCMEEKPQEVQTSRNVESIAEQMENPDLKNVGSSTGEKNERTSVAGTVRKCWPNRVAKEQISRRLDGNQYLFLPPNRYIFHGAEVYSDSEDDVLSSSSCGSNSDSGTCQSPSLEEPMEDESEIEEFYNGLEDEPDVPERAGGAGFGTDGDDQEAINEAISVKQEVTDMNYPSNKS
The experiment in a line: Inhibition of SIRT1 (unknown origin).

The test system of data set [6] is MCF7. Put plainly: Growth inhibition of human MCF7 cells at 50 uM after 120 hrs by MTT assay. The format is functional. Put shortly:
(§1)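 MCF-7 cells were kept in high-glucose DMEM with 10% FBS and penicillin/streptomycin, split at 80–90% confluency and used within 10 passages. They were seeded at 3000 cells/well, grown 24 h, then exposed for 120 h at 37°C, 5% CO2 (final DMSO 1% v/v). MTT formazan was dissolved in acidified 20% SDS and read at 570 nm. Triplicates; experiments repeated at least twice.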

Data set [7] concerns MCF7. Put plainly: Growth inhibition of human MCF7 cells after 120 hrs by MTT assay. The class given is functional, cell-based. Put shortly:
as §1

With `Cc1cc(C)nc(SCC(=O)Nc2cccc(OCc3ccccc3)c2)n1`, the inhibition in data set [1] came out at 59%; in data set [2], 92%.
Taken in the same sequence, the figures for `Cc1cc(C)nc(SCC(=O)Nc2cccc(COc3ccc(NS(=O)(=O)C4CC4)cc3)c2)n1` were 67% and 95%.
Taken in the same sequence, the figures for `Cc1cc(C)nc(SCC(=O)Nc2ccc(NCc3ccccc3)cc2)n1` were 9% and 55%.
Consider `Cc1cc(C)nc(SCC(=O)Nc2ccc(Cc3ccccc3)cc2)n1`, for which the inhibition in data set [1] stood at 70%; in data set [2], 74%.
For `Cc1cc(C)nc(SCC(=O)Nc2cccc(COc3cccc4cccnc34)c2)n1`, in that order: 41% and 73%.
For `Cc1cc(C)nc(SCC(=O)Nc2cccc(C(O)c3ccccc3)c2)n1` (centres undefined), in that order: 18% and 78%.
Taken in the same sequence, the figures for `Cc1cc(C)nc(SCC(=O)Nc2cccc(NCc3ccccc3)c2)n1` were 64% and 95%.
For `Cc1ccc(C(=O)Nc2ccc(S(=O)(=O)O)c3cc(S(=O)(=O)O)cc(S(=O)(=O)O)c23)cc1NC(=O)c1cccc(NC(=O)Nc2cccc(C(=O)Nc3cc(C(=O)Nc4ccc(S(=O)(=O)O)c5cc(S(=O)(=O)O)cc(S(=O)(=O)O)c45)ccc3C)c2)c1`, the values for the inhibition in data set [1] and in data set [2] were 31% and 73%, respectively.
For `O=C(Nc1ccccc1-c1cn2c(CN3CCNCC3)csc2n1)c1cnc2ccccc2n1`, inhibition in data set [3] was half-maximal at 0.85 µM (IC50).
Take `CC(=O)Nc1ccc(OCc2cccc(NC(=O)CSc3nc(C)cc(C)n3)c2)cc1`: the inhibition came to 62% in data set [1] and 92% in data set [2].
For `Cc1cc(C)nc(SCC(=O)Nc2ccc(NCc3ccncc3)cc2)n1`, in that order: 10% and 43%.
For `Cc1cc(C)nc(SCC(=O)Nc2ccc(Nc3ccccc3)cc2)n1`, in that order: 19% and 72%.
For `Cc1cc(C)nc(S(=O)(=O)CC(=O)Nc2ccc(Oc3ccccc3)cc2)n1`, in that order: -2% and 21%.
Regarding `Cc1cc(C)nc(SCC(=O)Nc2cccc(Cc3ccccc3)c2)n1`, the values for the inhibition in data set [1] and in data set [2] were 73% and 96%, respectively.
Taken in the same sequence, the figures for `Cc1cc(C)nc(SCC(=O)Nc2cccc(COc3ccc4ccccc4c3)c2)n1` were 59% and 84%.
In the case of `Cc1cc(C)nc(SCC(=O)Nc2cccc(COc3ccc(NC(=O)c4cccs4)cc3)c2)n1`, the IC50 in data set [3] and in data set [5] was more than 300 µM each time. Further, the inhibition at 120 h, 100 µM in data set [4] came out at 3%. In data set [6] (MCF7, 120 h, read-out: GI), the inhibition of growth at 50 µM is more than 50%. Moreover, the “growth inhibition (GI)” value in data set [7] is “Dose-dependent effect”.
Regarding `Cc1cc(C)nc(SCC(=O)Nc2ccc(C(=O)c3ccccc3)cc2)n1`, the inhibition in data set [1] turned out to be 22%; in data set [2], 74%.
Taken in the same sequence, the figures for `Cc1cc(C)nc(SCC(=O)Nc2cccc(CNc3ccccc3)c2)n1` were 49% and 90%.
For `Cc1cc(C)nc(SCC(=O)Nc2ccc(C(O)c3ccccc3)cc2)n1` (centres undefined), in that order: 26% and 75%.
For `Cc1cc(C)nc(SCC(=O)Nc2ccc(CNc3ccccc3)cc2)n1`, in that order: 20% and 72%.
Consider `Cc1cc(C)nc(SCC(=O)Nc2ccc(OCc3ccccc3)cc2)n1`, for which the inhibition stood at 40% in data set [1] and 62% in data set [2].
As to `Cc1cc(C)nc(SCC(=O)Nc2ccc(NCc3cccs3)cc2)n1`, the inhibition in data set [1] was 15%; in data set [2], 70%.
Take `Cc1cc(C)nc(SCC(=O)Nc2ccc(COc3ccccc3)cc2)n1`: the inhibition was 1% in data set [1] and 24% in data set [2]. In addition, the inhibition at 120 h, 100 µM in data set [4] was 6%. In addition, in data set [6], the “growth inhibition (GI)” value is “inactive”.
On to `Cc1cc(C)nc(SCC(=O)Nc2cccc(COc3cccc4ccccc34)c2)n1`, for which the figures for the inhibition in data set [1] and in data set [2] were 42% and 79%, respectively.
For `Cc1cc(C)nc(SCC(=O)Nc2ccc(Oc3ccccc3)cc2)n1`, in that order: 42% and 78%.
Taken in the same sequence, the figures for `Cc1cc(C)nc(SCC(=O)Nc2cccc(COc3ccc(NS(=O)(=O)c4ccccc4)cc3)c2)n1` were 73% and 87%.
For `Cc1cc(C)nc(SCC(=O)Nc2ccc(NCc3ccco3)cc2)n1`, in that order: 17% and 58%.
In the case of `Cc1cc(C)nc(SCC(=O)Nc2cccc(NCc3cccs3)c2)n1`, the inhibition in data set [1] is 60%; in data set [2], 93%.
In the case of `Cc1cc(C)nc([S+]([O-])CC(=O)Nc2ccc(Oc3ccccc3)cc2)n1` (centres undefined), the inhibition is 34% in data set [1] and 79% in data set [2].
Taken in the same sequence, the figures for `Cc1cc(C)nc(SCC(=O)Nc2cccc(COc3ccccc3)c2)n1` were 71% and 96%.
For `Cc1cc(C)nc(SCC(=O)Nc2cccc(COc3ccc4[nH]ncc4c3)c2)n1`, in that order: 57% and 91%.
Taken in the same sequence, the figures for `CC(=O)Nc1cccc(OCc2cccc(NC(=O)CSc3nc(C)cc(C)n3)c2)c1` were 68% and 99%.
`Cc1cc(C)nc(SCC(=O)Nc2cccc(Oc3ccccc3)c2)n1`: the figures for the inhibition in data set [1] and in data set [2] were 49% and 92%, respectively.
With `Cc1cc(C)nc(SCC(=O)Nc2cccc(Nc3ccccc3)c2)n1`, the inhibition in data set [1] stood at 61%; in data set [2] it was 95%.
As to `Cc1cc(C)nc(SCC(=O)Nc2cccc(C(=O)c3ccccc3)c2)n1`, the inhibition in data set [1] was 40%; in data set [2], 89%.
